Test results reported in ChEMBL document CHEMBL1671680, “Pradimicin S, a highly soluble nonpeptidic small-size carbohydrate-binding antibiotic, is an anti-HIV drug lead for both microbicidal and systemic use” (Antimicrob Agents Chemother, 2010).
The source made the active and inactive calls. No cut-off for these calls is given here.

What was measured:
[1] = test system: Human immunodeficiency virus 1; test: Binding affinity to HIV-1 3B gp120 assessed as association rate constant after 6 mins by SPR analysis in presence of 10 mM CaCl2
[2] = test system: Human immunodeficiency virus 1; test: Ratio of EC90 to EC50 for R5 tropic HIV-1 clade A/E isolate ID12 infected in human PBMC; assay type: functional
[3] = Cytotoxicity against human CEM cells after 7 days by trypan blue staining; assay type: cell-based, CCRF-CEM
[4] = Binding affinity to HIV-1 3B gp120 after 6 mins by SPR analysis in presence of 10 mM CaCl2; set-up: species or system Human immunodeficiency virus 1
PBMC [5] = test: Immunostimulatory activity against human PBMC assessed as IL1-beta production at 22 uM after 72 hrs; assay type: functional, cell-based
Method in brief: (§1)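 Unstimulated PBMCs and PHA-blasts from three donors, in three independent experiments, cultured with test compound at 20 μg/ml (21 or 22 μM). Supernatants collected after 72 h. The cytokine profile was read on a Bio-Plex 27-plex human cytokine bead immunoassay, using beads coupled to cytokine-specific monoclonal antibodies and run per the kit instructions.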

PBMC [6] = test: Immunostimulatory activity against human PBMC assessed as suppression of G-CSF production at 22 uM after 72 hrs; assay type: functional; method in brief: as §1
PBMC [7] = test: Immunostimulatory activity against human PBMC assessed as G-CSF production at 22 uM after 72 hrs; assay type: functional, cell-based
[8] = test system: Human immunodeficiency virus 1; test: Antiviral activity against R5 tropic HIV-1 clade A/E isolate ID12 infected in human PBMC assessed as inhibition of viral replication after 12 days by ELISA; conditions: Human immunodeficiency virus 1, clade A/E isolate ID12, 12 days
[9] = test system: Human immunodeficiency virus 1; test: Ratio of EC90 to EC50 for X4 tropic HIV-1 group O isolate BCF06 infected in human PBMC; assay type: functional
Method in brief: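 PBMCs from healthy donors were PHA-stimulated (2 μg/ml, 3 days, 37°C), then seeded at 0.5 × 10^6 per well with compound dilutions in RPMI 1640 with 10% FCS and IL-2 (25 U/ml). Virus was added at 250 pg p24 or p27/ml final. On day 12, supernatant HIV-1 p24 or HIV-2 p27 was measured by ELISA, giving EC50 and EC90.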

[10] = test system: Human immunodeficiency virus 1; test: Binding affinity to HIV-1 3B gp120 after 6 mins by SPR analysis at pH 4
[11] = test system: Human immunodeficiency virus 1; test: Antiviral activity against X4 tropic HIV-1 clade D isolate UG270 infected in human PBMC assessed as inhibition of viral replication after 12 days by ELISA; conditions: Human immunodeficiency virus 1, clade D isolate UG270, 12 days
[12] = test system: Human immunodeficiency virus 1; test: Antiviral activity against HIV-1 3B infected in human HUT78 cells assessed as prevention of syncytium formation between persistently HIV-1 3B-infected HUT-78 cells and uninfected SupT1 cells compound preexposed to high temperature after 3 to 4 days by ELISA; assay type: functional, organism-based; conditions: SUP-T1
[13] = test system: Human immunodeficiency virus 2; test: Antiviral activity against HIV-2 ROD infected in human CEM cells assessed as inhibition of virus-induced cytopathicity after 3 to 4 days by microscopic analysis; assay type: functional, organism-based; conditions: Human immunodeficiency virus 2, ISOLATE ROD, CCRF-CEM
Method in brief: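 CEM cells (5 × 10^5/ml) infected at 100 CCID50/ml, mixed 1:1 with compound dilutions, incubated 3–4 days at 37°C; giant cells counted microscopically against untreated infected controls; EC50 is the concentration preventing syncytium formation by 50%.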

[14] = Cytotoxicity against human C8166 cells after 3 to 4 days; assay type: cell-based
Method in brief: (§2)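 Cells seeded at 20,000–75,000 per well with compound dilutions, incubated 3–4 days at 37°C, and counted on a Coulter particle counter; CC50 is the concentration inhibiting proliferation by 50%.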

PBMC [15] = test: Immunostimulatory activity against human PBMC assessed as MIP-1beta production at 22 uM after 72 hrs; assay type: functional, cell-based; method in brief: as §1
PBMC [16] = test: Immunostimulatory activity against human PBMC assessed as IL-9 production at 22 uM after 72 hrs; assay type: functional, cell-based; method in brief: as §1
PBMC [17] = test: Immunostimulatory activity against human PBMC assessed as IL-8 production at 21 uM after 72 hrs; assay type: functional, cell-based; method in brief: as §1
[18] = test system: Human immunodeficiency virus 1; test: Binding affinity to HIV-1 3B gp120 after 6 mins by SPR analysis
[19] = test system: Human immunodeficiency virus 2; test: Antiviral activity against X4 tropic HIV-2 BV-5061 W infected in human PBMC assessed as inhibition of viral replication […] by ELISA; assay type: functional, organism-based; conditions: Human immunodeficiency virus 2, BV-5061
Method in brief: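 PHA-stimulated (2 μg/ml, 3 days) donor PBMC blasts seeded at 0.5 × 10^6 cells/well with compound dilutions in RPMI 1640 + 10% FCS + IL-2 (25 U/ml); virus added at 250 pg p24 or p27/ml final; supernatant p24 (HIV-1) or p27 (HIV-2) antigen measured by ELISA at day 12; EC50 from antigen reduction.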

[20] = Binding affinity to HIV-1 3B gp120 assessed as dissociation rate constant after 6 mins by SPR analysis in presence of 10 mM CaCl2; set-up: species or system Human immunodeficiency virus 1
PBMC [21] = test: Immunostimulatory activity against human PBMC assessed as IL-8 production at 22 uM after 72 hrs; assay type: functional, cell-based; method in brief: as §1
PBMC [22] = test: Immunostimulatory activity against human PBMC assessed as IL-15 production at 22 uM after 72 hrs; assay type: functional, cell-based; method in brief: as §1
PBMC [23] = test: Immunostimulatory activity against human PBMC assessed as GM-CSF production at 22 uM after 72 hrs; assay type: functional, cell-based
[24] = test system: Human immunodeficiency virus 1; test: Antiviral activity against HIV-1 3B infected in human HUT78 cells assessed as prevention of syncytium formation between persistently HIV-1 3B-infected HUT-78 cells and uninfected SupT1 cells compound preexposed at pH 4 after 3 to 4 days by ELISA; assay type: functional, organism-based; conditions: SUP-T1
[25] = Antiviral activity against SIV mac251 infected in human Raji cells expressing DC-SIGN gene assessed as prevention of syncytium formation between persistently […]-infected Raji cells and uninfected human C8166 cells after 60 mins by ELISA; assay type: functional, cell-based, Simian immunodeficiency virus - mac; conditions: Simian immunodeficiency virus, 251, Raji, 1 h
[26] = test system: Human immunodeficiency virus 1; test: Antiviral activity against R5 tropic HIV-1 clade F isolate BZ163 infected in human PBMC assessed as inhibition of viral replication after 12 days by ELISA; conditions: Human immunodeficiency virus 1, clade F isolate BZ163, 12 days
PBMC [27] = test: Immunostimulatory activity against human PBMC assessed as suppression of PDGF production at 21 uM after 72 hrs; assay type: functional; method in brief: as §1
PBMC [28] = test: Immunostimulatory activity against human PBMC assessed as IL-10 production at 22 uM after 72 hrs; assay type: functional, cell-based
PBMC [29] = test: Immunostimulatory activity against human PBMC assessed as FGF production at 22 uM after 72 hrs; assay type: functional, cell-based
PBMC [30] = test: Immunostimulatory activity against human PBMC assessed as IL-12 production at 22 uM after 72 hrs; assay type: functional, cell-based; method in brief: as §1
[31] = Cytotoxicity against human U87 cells after 3 to 4 days; assay type: cell-based, U-87MG ATCC; method in brief: as §2
PBMC [32] = test: Immunostimulatory activity against human PBMC assessed as PDGF production at 21 uM after 72 hrs; assay type: functional, cell-based; method in brief: as §1
[33] = test system: Human immunodeficiency virus 2; test: Ratio of EC90 to EC50 for X4 tropic HIV-2 BV-5061 W infected in human PBMC

Compound | Ka [1] [×10⁴ /M/s] | Ratio [2] | CC50 at 168 h [3] [µM] | Kd [4] [µM] | Activity (PBMC [5]) | fold change (FC) (PBMC [6]) | Activity (PBMC [7]) | EC50 [8] [µM] | Ratio [9] | Activity [10] | EC50 [11] [µM] | Activity [12] | EC50 [13] [µM] | CC50 [14] [µM] | Activity (PBMC [15]) | Activity (PBMC [16]) | Activity (PBMC [17]) | Activity [18] | EC50 [19] [µM] | Kd [20] [×10⁻³ /s] | further results
CN[C@@H]1[C@H](O[C@@H]2OC[C@@H](O)[C@H](O)[C@H]2O)[C@@H](O)[C@H](O[C@H]2c3cc(C)c(C(=O)N[C@H](C)C(=O)O)c(O)c3-c3c(cc4c(c3O)C(=O)c3cc(OC)cc(O)c3C4=O)[C@@H]2O)O[C@@H]1C [PRADIMICIN A] | 1.49 | 2 | > 100 | 0.41 | inactive | 2 | inactive | 4.7 | 2 | Active | 3 | Active | 5.2 | > 50 | inactive | inactive | inactive | inactive | 4.3 | 6.1 | Activity (PBMC [21]): inactive; Activity (PBMC [22]): inactive; Activity (PBMC [23]): inactive; Activity [24]: Active; IC50 [25]: 16 µM; EC50 [26]: 8 µM; fold change (FC) (PBMC [27]): 2; Activity (PBMC [28]): inactive; Activity (PBMC [29]): inactive; Activity (PBMC [30]): inactive; CC50 [31]: > 50 µM; Activity (PBMC [32]): inactive; Ratio [33]: 2
CN[C@@H]1[C@H](O[C@@H]2O[C@H](CO)[C@@H](O)[C@H](OS(=O)(=O)O)[C@H]2O)[C@@H](O)[C@H](O[C@H]2c3cc(C)c(C(=O)N[C@H](C)C(=O)O)c(O)c3-c3c(cc4c(c3O)C(=O)c3cc(OC)cc(O)c3C4=O)[C@@H]2O)O[C@@H]1C [PRADIMICIN S] | 1.27 | 2 | > 100 | 0.4 | inactive | 2 | inactive | 15 | 2 | Active | 18 | Active | 9.6 | > 230 | inactive | inactive | inactive | inactive | 3.1 | 5.11 | Activity (PBMC [21]): inactive; Activity (PBMC [22]): inactive; Activity (PBMC [23]): inactive; Activity [24]: Active; IC50 [25]: 16 µM; EC50 [26]: 17 µM; fold change (FC) (PBMC [27]): 2; Activity (PBMC [28]): inactive; Activity (PBMC [29]): inactive; Activity (PBMC [30]): inactive; CC50 [31]: > 230 µM; Activity (PBMC [32]): inactive; Ratio [33]: 2
